Among the data in ChEMBL document CHEMBL1154946, “Synthetic atpenin analogs: Potent mitochondrial inhibitors of mammalian and fungal succinate-ubiquinone oxidoreductase” (Bioorg Med Chem Lett, 2010) are IC50 and Activity values, retold here.

Activity calls are given as the source filed them. No cut-off for these calls is given here.

A short description of assay [1]: Inhibition of bovine heart sub-mitochondrial membrane SQR assessed as ubiquinol-dependent reduction of DCIP after 10 mins by spectrophotometry. On the set-up: species or system Bos taurus. The gist of the method: (§1)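 Complex II (SQR) activity in sub-mitochondrial membranes from bovine heart or Septoria nodorum, run in plate format. 20 mM succinate serves as electron donor, with decyl ubiquinone as acceptor and DCIP as terminal dye acceptor. The reaction is started by adding succinate and runs 10 min. Read-out is spectrophotometric, giving IC50.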

Assay [2] deals with Parastagonospora nodorum. Description: Antifungal activity against Septoria nodorum at 200 ppm by whole plant assay. In kind it is functional, organism-based.
Assay [3] can be described thus: Inhibition of Septoria nodorum sub-mitochondrial membrane SQR assessed as ubiquinol-dependent reduction of DCIP after 10 mins by spectrophotometry. On the set-up: species or system Parastagonospora nodorum. Put shortly:
as §1

Assay [4] deals with Parastagonospora nodorum. Description: Antifungal activity against Septoria nodorum at 200 ppm. In kind it is functional, organism-based.

Consider `COc1[nH]cc(C(=O)c2cccc(Cl)c2)c(=O)c1OC`, for which the IC50 in assay [1] is 6560 nM; in assay [3] it was over 30000 nM. Moreover, the result in assay [2] and in assay [4] was inactive.

For the compound `COc1[nH]cc(C(=O)c2ccc(-c3ccccc3)cc2)c(=O)c1OC`, the IC50 was 795 nM in assay [1] and 2750 nM in assay [3]. The outcome in assay [2] and in assay [4] was inactive.

With `CCC(C)C(=O)c1c(O)nc(OC)c(OC)c1O` (stereo not drawn), the results for the IC50 in assay [1] and in assay [3] were 96 nM and 2580 nM, respectively. The outcome in assay [2] and in assay [4] was inactive.

`COc1nc(O)c(C(=O)C(C)Cc2ccc(C(C)(C)C)cc2)c(O)c1OC` (stereo not drawn): the IC50 stood at 8 nM in assay [1] and 24 nM in assay [3]. Besides, the result in assay [2] and in assay [4] was inactive.

As to `COc1nc(O)c(C(=O)C(c2ccccc2)c2ccccc2)c(O)c1OC`, the 50% inhibitory concentration (IC50) in assay [1] was 630 nM; in assay [3], over 30000 nM. Besides, the outcome in assay [2] and in assay [4] was inactive.

As for `COc1[nH]cc(C(=O)c2ccc(Cl)cc2)c(=O)c1OC`, the figures for the IC50 in assay [1] and in assay [3] were 3400 nM and 26700 nM, respectively. Further, the result in assay [2] and in assay [4] was inactive.

As to `CCCCC(CC)C(=O)c1c(O)nc(OC)c(OC)c1O` (stereo not drawn), the half-maximal inhibitory concentration (IC50) in assay [1] stood at 125 nM; in assay [3], 234 nM. Also, the result in assay [2] and in assay [4] was inactive.

`O=C(Nc1ccccc1-c1ccc(Cl)cc1)c1cccnc1Cl` [BOSCALID]: the figures for the IC50 in assay [1] and in assay [3] were 1790 nM and 245 nM, respectively.

For the compound `COc1[nH]cc(C(=O)c2cccc(Oc3ccccc3)c2)c(=O)c1OC`, the IC50 in assay [1] worked out at 454 nM; in assay [3], 2980 nM. For the same compound, the outcome in assay [2] and in assay [4] was inactive.

On to `COc1[nH]cc(C(=O)c2ccccc2Cl)c(=O)c1OC`, for which the IC50 in assay [1] and in assay [3] was over 30000 nM throughout. The result in assay [2] and in assay [4] was inactive.

Regarding `COc1nc(O)c(C(=O)C(C)c2ccccc2)c(O)c1OC` (stereo not drawn), the results for the IC50 in assay [1] and in assay [3] were 8 nM and 299 nM, respectively. Moreover, the outcome in assay [2] and in assay [4] was inactive.

With `COc1[nH]c(Br)c(C(=O)c2ccc(Cl)cc2)c(=O)c1OC`, the IC50 was 1270 nM in assay [1] and 1940 nM in assay [3]. Besides, the outcome in assay [2] and in assay [4] was inactive.

Turning to `COc1[nH]cc(C(=O)c2ccc3ccccc3c2)c(=O)c1OC`, the values for the concentration for half-maximal inhibition (IC50) in assay [1] and in assay [3] were 12800 nM and 20700 nM, respectively. Further, the result in assay [2] and in assay [4] was inactive.

In the case of `COc1[nH]c(OC)c(C(=O)c2ccc(Cl)cc2)c(=O)c1OC`, the IC50 in assay [1] and in assay [3] was over 30000 nM each time. The result in assay [2] and in assay [4] was inactive.

Take `CCCCC(C)C(=O)c1c(O)nc(OC)c(OC)c1O` (stereo not drawn): the half-maximal inhibitory concentration (IC50) was 20 nM in assay [1] and 122 nM in assay [3]. Further, the outcome in assay [2] and in assay [4] was inactive.

For the compound `COc1nc(O)c(C(=O)c2cccc(Oc3ccccc3)c2)c(O)c1OC`, the figures for the IC50 in assay [1] and in assay [3] were 112 nM and 2330 nM, respectively. Besides, the result in assay [2] and in assay [4] was inactive.

Turning to `COc1[nH]c(=O)c(C(=O)[C@@H](C)C[C@H](C)[C@@H](Cl)CCl)c(O)c1OC` [ATPENIN A5], the IC50 in assay [1] was 4 nM; in assay [3], 11 nM.

As to `COc1[nH]cc(C(=O)c2ccccc2Oc2ccccc2)c(=O)c1OC`, the IC50 in assay [1] and in assay [3] was over 30000 nM each time. The result in assay [2] and in assay [4] was inactive.

With `COc1[nH]c(C)c(C(=O)c2ccc(Cl)cc2)c(=O)c1OC`, the IC50 in assay [1] is 13800 nM; in assay [3], 14000 nM. The outcome in assay [2] and in assay [4] was inactive.

Regarding `COc1ccc(C(=O)c2c[nH]c(OC)c(OC)c2=O)cc1`, the IC50 in assay [1] and in assay [3] was over 30000 nM in each case. Also, the outcome in assay [2] and in assay [4] was inactive.

For the compound `COc1nc(OC(C)=O)c(C(=O)c2ccc(Cl)cc2)c(OC(C)=O)c1OC`, the IC50 in assay [1] and in assay [3] was over 30000 nM each time. Further, the outcome in assay [2] and in assay [4] was inactive.

On to `COc1nc(O)c(C(=O)c2ccc(Cl)cc2)c(O)c1OC`, for which the figures for the IC50 in assay [1] and in assay [3] were 326 nM and over 30000 nM, respectively. Besides, the outcome in assay [2] and in assay [4] was inactive.

As to `CCC(C)C(=O)c1c[nH]c(OC)c(OC)c1=O` (stereo not drawn), the IC50 in assay [1] and in assay [3] was over 30000 nM in each case. The outcome in assay [2] and in assay [4] was inactive.

Regarding `COc1nc(O)c(C(=O)C2CCCCC2)c(O)c1OC`, the IC50 is 127 nM in assay [1] and 1780 nM in assay [3]. In addition, the outcome in assay [2] and in assay [4] was inactive.

Regarding `COc1[nH]cc(C(=O)c2ccc(Oc3ccccc3)cc2)c(=O)c1OC`, the IC50 came out at 492 nM in assay [1] and 4080 nM in assay [3]. Also, the outcome in assay [2] and in assay [4] was inactive.

On to `CCCCCCCCCC(C)C(=O)c1c(O)nc(OC)c(OC)c1O` (stereo not drawn), for which the values for the concentration for half-maximal inhibition (IC50) in assay [1] and in assay [3] were 3 nM and 4 nM, respectively. For the same compound, the outcome in assay [2] and in assay [4] was inactive.

Turning to `COc1nc(O)c(C(=O)C(C)CCC=C(C)C)c(O)c1OC` (stereo not drawn), the values for the IC50 in assay [1] and in assay [3] were 5 nM and 51 nM, respectively. Besides, the result in assay [2] and in assay [4] was inactive.

For the compound `COc1nc(OS(C)(=O)=O)c(C(=O)c2ccc(Cl)cc2)c(OS(C)(=O)=O)c1OC`, the IC50 in assay [1] and in assay [3] was over 30000 nM in each case. In addition, the result in assay [2] and in assay [4] was inactive.
